Assay results published in ChEMBL document CHEMBL4376814, “Novel cyclin-dependent kinase 9 (CDK9) inhibitor with suppression of cancer stemness activity against non-small-cell lung cancer” (Eur J Med Chem, 2019).
Activity calls are given as the source filed them. The calls are words filed in the database; no cut-off is given here.

What was measured:
[1] = tested on: Mast/stem cell growth factor receptor Kit (Homo sapiens), P10721 [V654A]; assay: Inhibition of recombinant human cKit (544 to end residues) V654A mutant at 1 uM using GGMEDIYFEFMGGKKK as substrate measured after 40 mins in presence of [gamma33P]ATP by scintillation counting method relative to control
Summary of the method: (§1)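 Single-point inhibition at 1 µM was measured in the Eurofins KinaseProfiler panel. Values are the mean of two independent experiments.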

[2] = molecular target: Myosin light chain kinase 2, skeletal/cardiac muscle (Homo sapiens) (UniProt Q9H1R3); assay: Inhibition of recombinant full length human MYLK2 at 1 uM using KKLNRTLSFAEPG as substrate measured after 40 mins in presence of [gamma33P]ATP by scintillation counting method relative to control; summary of the method: as §1
[3] = molecular target: MAP kinase-interacting serine/threonine-protein kinase 2 (Homo sapiens) (UniProt Q9HBH9); assay: Inhibition of recombinant full-length human Mnk2 at 1 uM using myelin basic protein as substrate measured after 40 mins in presence of [gamma33P]ATP by scintillation counting method relative to control
NCI-H1299 [4] = assay: Antitumour activity against human H1299 cells xenografted in Balb/c mouse assessed as reduction in tumour size at 20 to 80 mg/kg, po after 21 days by digital caliper method; format: functional, organism-based
Summary of the method: (§2)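 Female nude mice, 6-8 weeks old, injected subcutaneously with 1×10^6 H1299 cells (100 µL of a 1×10^7/mL suspension in serum-free medium). At 100-120 mm3, randomized into groups of 5. Dosed orally each day for 21 days with drug dissolved in DMSO, or with vehicle. Caliper measurements and body weight taken every other day. Volume = short²×long×0.5. Growth inhibition based on change in volume relative to vehicle. Tumours weighed at the end.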

[5] = molecular target: Serine/threonine-protein kinase NLK (Homo sapiens) (UniProt Q9UBE8); assay: Inhibition of recombinant human NLK (121 to end residues) at 1 uM using myelin basic protein as substrate measured after 40 mins in presence of [gamma33P]ATP by scintillation counting method relative to control
[6] = molecular target: Cyclin-dependent kinase-like 4 (Homo sapiens) (UniProt Q5MAI5); assay: Inhibition of human CDKL4 at 1 uM at 1 uM by radiometric method relative to control
Summary of the method: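 Percent inhibition of kinase activity at a single compound concentration, measured by the outsourced Eurofins KinaseProfiler panel. Values are the mean of two independent experiments.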

[7] = molecular target: Serine/threonine-protein kinase PAK 6 (Homo sapiens) (UniProt Q9NQU5); assay: Inhibition of recombinant human PAK6 (382 to end residues) at 1 uM using RRRLSFAEPG as substrate measured after 40 mins in presence of [gamma33P]ATP by scintillation counting method relative to control
[8] = molecular target: MAP kinase-activated protein kinase 3 (Homo sapiens) (UniProt Q16644); assay: Inhibition of recombinant human MAPKAPK3 (2 to end residues) at 1 uM using KKLNRTLSVA as substrate measured after 40 mins in presence of [gamma33P]ATP by scintillation counting method relative to control
Chain of MAP kinase-activated protein kinase 3 (Homo sapiens) (Q16644 whole entry, looked up): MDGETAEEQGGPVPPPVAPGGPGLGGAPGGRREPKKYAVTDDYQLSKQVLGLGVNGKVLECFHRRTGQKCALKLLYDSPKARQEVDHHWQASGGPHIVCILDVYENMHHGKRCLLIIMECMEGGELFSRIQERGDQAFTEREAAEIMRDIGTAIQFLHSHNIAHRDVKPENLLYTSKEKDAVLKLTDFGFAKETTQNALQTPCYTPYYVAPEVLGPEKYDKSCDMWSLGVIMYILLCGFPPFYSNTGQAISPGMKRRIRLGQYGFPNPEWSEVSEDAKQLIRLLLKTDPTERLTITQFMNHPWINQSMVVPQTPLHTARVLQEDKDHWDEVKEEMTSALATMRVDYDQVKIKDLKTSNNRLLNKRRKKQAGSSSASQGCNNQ

[9] = molecular target: Serine/threonine-protein kinase MARK2 (Homo sapiens) (UniProt Q7KZI7); assay: Inhibition of recombinant full-length human PAR1Balpha at 1 uM using KKKVSRSGLYRSPSMPENLNRPR as substrate measured after 40 mins in presence of [gamma33P]ATP by scintillation counting method relative to control
[10] = molecular target: Myosin-IIIb (Homo sapiens) (UniProt Q8WXR4); assay: Inhibition of recombinant human MYO3B (1 to 326 residues) at 1 uM using RLGRDKYKTLRQIRQ as substrate measured after 40 mins in presence of [gamma33P]ATP by scintillation counting method relative to control
[11] = molecular target: Cyclin-dependent kinase 5/CDK5 activator 1 (Homo sapiens) (UniProt Q00535+Q15078); assay: Inhibition of recombinant full-length human CDK5/p25 at 1 uM using Histone H1 as substrate measured after 40 mins in presence of [gamma33P]ATP by scintillation counting method relative to control; format: protein-complex assay
[12] = molecular target: Calcium/calmodulin-dependent protein kinase type II subunit delta (Homo sapiens) (UniProt Q13557); assay: Inhibition of recombinant full-length human CaMK2delta at 1 uM using calmodulin as substrate measured after 40 mins in presence of [gamma33P]ATP by scintillation counting method relative to control
[13] = molecular target: G protein-coupled receptor kinase 6 (Homo sapiens) (UniProt P43250); assay: Inhibition of recombinant full-length human GRK6 at 1 uM using casein as substrate measured after 40 mins in presence of [gamma33P]ATP by scintillation counting method relative to control
NCI-H1299 [14] = assay: Antitumour activity against human H1299 cells xenografted in Balb/c mouse assessed as inhibition of tumour growth at 40 mg/kg, po administered for 21 days by digital caliper method relative to control; format: functional; settings: 504 h, read-out: TGI; summary of the method: as §2
[15] = molecular target: Serine/threonine-protein kinase Chk1 (Homo sapiens) (UniProt O14757); assay: Inhibition of full length recombinant human CHK1 at 1 uM using KKKVSRSGLYRSPSMPENLNRPR as substrate measured after 40 mins in presence of [gamma33P]ATP by scintillation counting method relative to control
[16] = molecular target: Ribosomal protein S6 kinase alpha-3 (Homo sapiens) (UniProt P51812); assay: Inhibition of recombinant full-length human Rsk3 at 1 uM using KKKNRTLSVA as substrate measured after 40 mins in presence of [gamma33P]ATP by scintillation counting method relative to control; summary of the method: as §1
HCC827 = assay: Antiproliferative activity against human HCC827 cells assessed as inhibition of cell viability after 72 hrs by CCK-8 assay; format: functional, cell-based; settings: HCC827, 72 h
Summary of the method: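 Cells kept at 37 °C, 5% CO2 in DMEM or RPMI-1640 with 10% FBS and 1% penicillin/streptomycin, then seeded at 3000 cells/well (adherent) or 10,000 cells/well (suspension). Exposed to a range of concentrations for 72 h. CCK-8 added for 1-4 h before reading A450. […] Three independent experiments.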

[17] = molecular target: Dual specificity mitogen-activated protein kinase kinase 7 (Homo sapiens) (UniProt O14733); assay: Inhibition of recombinant human MKK7 (2 to end residues) at 1 uM using unactive JNK1a1 as substrate measured after 40 mins in presence of [gamma33P]ATP by scintillation counting method relative to control
Chain of Dual specificity mitogen-activated protein kinase kinase 7 (Homo sapiens) (O14733 whole entry): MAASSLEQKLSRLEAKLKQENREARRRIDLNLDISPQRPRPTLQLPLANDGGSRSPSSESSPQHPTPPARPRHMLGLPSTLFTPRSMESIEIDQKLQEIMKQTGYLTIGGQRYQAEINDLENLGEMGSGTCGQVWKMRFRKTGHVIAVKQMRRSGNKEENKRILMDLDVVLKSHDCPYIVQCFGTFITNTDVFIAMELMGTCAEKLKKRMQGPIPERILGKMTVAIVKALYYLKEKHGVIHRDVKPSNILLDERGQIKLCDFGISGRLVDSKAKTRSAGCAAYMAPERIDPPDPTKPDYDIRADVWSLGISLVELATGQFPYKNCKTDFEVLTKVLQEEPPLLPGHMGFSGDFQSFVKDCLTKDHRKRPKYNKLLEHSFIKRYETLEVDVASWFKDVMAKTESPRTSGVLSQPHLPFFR

[18] = molecular target: DNA-dependent protein kinase catalytic subunit (Homo sapiens) (UniProt P78527); assay: Inhibition of recombinant full-length human DNA-PK at 1 uM using GST-cMyc-p53 as substrate measured after 40 mins by fluorescence assay relative to control
Chain of DNA-dependent protein kinase catalytic subunit (Homo sapiens) (P78527 whole entry): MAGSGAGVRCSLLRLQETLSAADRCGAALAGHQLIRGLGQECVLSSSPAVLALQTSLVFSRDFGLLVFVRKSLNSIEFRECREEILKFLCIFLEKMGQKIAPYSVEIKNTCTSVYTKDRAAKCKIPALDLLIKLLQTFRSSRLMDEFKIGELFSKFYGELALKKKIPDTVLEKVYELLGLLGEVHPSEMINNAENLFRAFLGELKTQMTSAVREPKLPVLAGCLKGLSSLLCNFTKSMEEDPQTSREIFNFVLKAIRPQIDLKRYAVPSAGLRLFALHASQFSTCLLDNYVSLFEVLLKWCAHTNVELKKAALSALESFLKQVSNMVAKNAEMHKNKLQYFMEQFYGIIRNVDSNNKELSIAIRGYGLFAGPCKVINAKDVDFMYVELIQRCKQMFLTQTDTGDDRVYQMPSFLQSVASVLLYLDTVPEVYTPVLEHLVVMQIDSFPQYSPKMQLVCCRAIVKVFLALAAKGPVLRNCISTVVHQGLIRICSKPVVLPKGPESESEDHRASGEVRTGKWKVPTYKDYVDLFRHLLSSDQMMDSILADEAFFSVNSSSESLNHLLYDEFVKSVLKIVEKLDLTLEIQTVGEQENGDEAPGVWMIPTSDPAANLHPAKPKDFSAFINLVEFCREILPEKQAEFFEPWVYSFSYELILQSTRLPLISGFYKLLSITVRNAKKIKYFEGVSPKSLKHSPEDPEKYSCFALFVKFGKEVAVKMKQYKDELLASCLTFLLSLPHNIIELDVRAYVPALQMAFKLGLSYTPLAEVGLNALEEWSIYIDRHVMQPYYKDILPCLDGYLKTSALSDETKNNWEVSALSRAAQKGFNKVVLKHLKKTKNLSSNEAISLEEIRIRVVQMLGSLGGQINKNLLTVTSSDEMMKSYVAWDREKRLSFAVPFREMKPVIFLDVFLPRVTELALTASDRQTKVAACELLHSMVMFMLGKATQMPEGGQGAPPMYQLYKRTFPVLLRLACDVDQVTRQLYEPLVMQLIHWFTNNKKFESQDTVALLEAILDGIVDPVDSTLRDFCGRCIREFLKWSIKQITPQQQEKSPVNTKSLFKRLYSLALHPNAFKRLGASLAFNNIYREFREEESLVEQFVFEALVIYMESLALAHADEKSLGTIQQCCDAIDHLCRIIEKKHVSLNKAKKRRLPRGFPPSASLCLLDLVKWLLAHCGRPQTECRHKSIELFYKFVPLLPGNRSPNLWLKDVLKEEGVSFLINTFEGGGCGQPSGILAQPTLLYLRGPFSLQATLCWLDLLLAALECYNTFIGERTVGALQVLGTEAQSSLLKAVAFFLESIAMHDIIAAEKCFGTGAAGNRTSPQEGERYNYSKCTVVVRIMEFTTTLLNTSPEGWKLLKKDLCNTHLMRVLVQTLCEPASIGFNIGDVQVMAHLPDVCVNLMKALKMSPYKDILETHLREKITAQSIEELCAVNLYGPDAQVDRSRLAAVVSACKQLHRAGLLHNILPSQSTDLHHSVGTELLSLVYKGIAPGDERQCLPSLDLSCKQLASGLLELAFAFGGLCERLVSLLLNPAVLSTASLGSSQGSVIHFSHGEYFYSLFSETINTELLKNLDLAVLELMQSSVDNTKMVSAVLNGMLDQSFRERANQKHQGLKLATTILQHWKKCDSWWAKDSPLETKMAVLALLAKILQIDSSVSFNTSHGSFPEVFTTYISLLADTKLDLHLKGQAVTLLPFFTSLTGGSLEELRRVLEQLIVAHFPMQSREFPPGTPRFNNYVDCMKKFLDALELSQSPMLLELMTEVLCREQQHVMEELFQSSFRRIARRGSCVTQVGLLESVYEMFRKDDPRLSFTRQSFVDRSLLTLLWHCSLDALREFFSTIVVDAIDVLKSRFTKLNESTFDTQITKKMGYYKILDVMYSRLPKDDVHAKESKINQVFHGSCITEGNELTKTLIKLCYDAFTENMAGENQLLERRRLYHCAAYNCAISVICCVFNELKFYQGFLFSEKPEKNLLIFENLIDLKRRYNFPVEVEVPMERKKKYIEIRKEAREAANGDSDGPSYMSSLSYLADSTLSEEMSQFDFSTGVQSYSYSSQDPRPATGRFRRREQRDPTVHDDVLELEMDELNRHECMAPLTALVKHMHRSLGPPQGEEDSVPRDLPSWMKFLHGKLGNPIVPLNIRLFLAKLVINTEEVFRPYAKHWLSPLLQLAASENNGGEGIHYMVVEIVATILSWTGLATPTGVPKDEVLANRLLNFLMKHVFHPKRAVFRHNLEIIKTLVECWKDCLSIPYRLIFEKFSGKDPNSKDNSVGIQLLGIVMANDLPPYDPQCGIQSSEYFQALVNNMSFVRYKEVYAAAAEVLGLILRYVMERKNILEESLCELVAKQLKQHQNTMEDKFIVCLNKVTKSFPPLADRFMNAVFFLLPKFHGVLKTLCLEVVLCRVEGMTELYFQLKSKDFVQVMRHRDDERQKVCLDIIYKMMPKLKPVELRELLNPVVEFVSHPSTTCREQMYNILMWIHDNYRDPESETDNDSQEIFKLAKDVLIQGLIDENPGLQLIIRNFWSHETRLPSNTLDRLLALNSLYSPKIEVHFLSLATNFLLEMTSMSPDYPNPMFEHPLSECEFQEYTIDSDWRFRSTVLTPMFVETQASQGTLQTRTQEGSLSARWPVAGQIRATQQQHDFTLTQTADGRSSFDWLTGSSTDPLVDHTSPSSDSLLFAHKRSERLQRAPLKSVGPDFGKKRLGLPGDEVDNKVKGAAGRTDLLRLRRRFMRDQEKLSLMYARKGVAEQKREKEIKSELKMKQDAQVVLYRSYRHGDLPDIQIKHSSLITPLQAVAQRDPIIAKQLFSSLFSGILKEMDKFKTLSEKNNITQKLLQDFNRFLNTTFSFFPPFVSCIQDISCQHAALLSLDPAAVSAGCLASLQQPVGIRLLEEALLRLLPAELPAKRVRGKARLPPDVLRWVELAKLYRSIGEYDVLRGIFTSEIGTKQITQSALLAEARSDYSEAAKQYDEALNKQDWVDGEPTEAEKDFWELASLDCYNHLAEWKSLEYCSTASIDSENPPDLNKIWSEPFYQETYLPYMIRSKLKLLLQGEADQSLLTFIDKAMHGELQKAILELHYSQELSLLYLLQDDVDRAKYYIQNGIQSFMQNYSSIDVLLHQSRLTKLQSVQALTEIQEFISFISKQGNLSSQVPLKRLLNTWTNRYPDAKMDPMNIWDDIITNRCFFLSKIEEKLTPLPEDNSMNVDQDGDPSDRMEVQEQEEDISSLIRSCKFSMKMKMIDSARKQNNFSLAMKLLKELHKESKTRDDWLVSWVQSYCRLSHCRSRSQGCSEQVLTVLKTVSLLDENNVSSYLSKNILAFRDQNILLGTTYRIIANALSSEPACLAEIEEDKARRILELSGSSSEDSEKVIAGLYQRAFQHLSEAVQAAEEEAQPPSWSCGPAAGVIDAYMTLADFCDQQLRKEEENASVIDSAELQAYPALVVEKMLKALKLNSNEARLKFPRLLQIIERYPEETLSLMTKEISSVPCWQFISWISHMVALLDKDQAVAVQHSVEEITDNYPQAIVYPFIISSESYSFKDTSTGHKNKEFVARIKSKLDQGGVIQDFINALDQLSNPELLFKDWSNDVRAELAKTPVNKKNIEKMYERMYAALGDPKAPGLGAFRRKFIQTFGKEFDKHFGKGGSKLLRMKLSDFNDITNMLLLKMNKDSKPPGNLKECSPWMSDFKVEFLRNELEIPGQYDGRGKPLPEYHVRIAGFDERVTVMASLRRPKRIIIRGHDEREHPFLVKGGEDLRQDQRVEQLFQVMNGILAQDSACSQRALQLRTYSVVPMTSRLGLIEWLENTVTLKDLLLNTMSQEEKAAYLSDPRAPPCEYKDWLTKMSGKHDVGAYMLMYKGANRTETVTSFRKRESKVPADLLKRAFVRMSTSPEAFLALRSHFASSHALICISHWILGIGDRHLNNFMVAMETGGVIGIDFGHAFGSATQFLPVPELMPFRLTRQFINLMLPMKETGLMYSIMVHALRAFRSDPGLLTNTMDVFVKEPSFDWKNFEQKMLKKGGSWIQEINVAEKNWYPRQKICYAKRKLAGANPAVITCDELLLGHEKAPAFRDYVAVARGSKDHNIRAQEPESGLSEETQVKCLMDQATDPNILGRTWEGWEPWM

[19] = molecular target: Serine/threonine-protein kinase Nek3 (Homo sapiens) (UniProt P51956); assay: Inhibition of recombinant full-length human NEK3 at 1 uM using myelin basic protein as substrate measured after 40 mins in presence of [gamma33P]ATP by scintillation counting method relative to control
[20] = molecular target: 5'-AMP-activated protein kinase catalytic subunit alpha-1 (Homo sapiens) (UniProt Q13131); assay: Inhibition of full length recombinant human AMPK alpha1 at 1 uM using AMARAASAAALARRR as substrate measured after 40 mins in presence of [gamma33P]ATP by scintillation counting method relative to control; summary of the method: as §1

CN(C)C(=O)c1cc2cnc(Nc3ccc(NC(=O)CCCCCCCN=C=S)cc3)nc2n1C1CCCC1
inhibition [1]: 11%
inhibition [2]: 12%
inhibition [3]: 68%
Activity (NCI-H1299 [4]): Active
inhibition [5]: 13%
inhibition [6]: 25%
inhibition [7]: 9%
inhibition [8]: 0%
inhibition [9]: 2%
inhibition [10]: -1%
inhibition [11]: 63%
inhibition [12]: 36%
inhibition [13]: 5%
inhibition in vivo at 40 mg/kg (NCI-H1299 [14]): 89.7%
inhibition [15]: -9%
inhibition [16]: 12%
IC50 (HCC827): 1070 nM
inhibition [17]: 35%
inhibition [18]: 9%
inhibition [19]: 19%
inhibition [20]: 11%
